Rows were chosen to be rich in hits. Some 1.7% of all compounds tested hit in one or more screens of this group.
STEP inh = inhibitors of human striatal-enriched phosphatase STEP; P54829; recombinant STEP, OMFP fluorogenic substrate, fluorescence; inhibition, % at 20 µM; 360,000 tested, 0.25% active; AID 588621;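 active = inhibition at 20 µM, scaled per plate between control wells, above about 37%, limit read from the data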;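 also: 0% = DMSO with enzyme and substrate and 100% = substrate only without enzyme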
Target sequence (P54829 whole entry, looked up): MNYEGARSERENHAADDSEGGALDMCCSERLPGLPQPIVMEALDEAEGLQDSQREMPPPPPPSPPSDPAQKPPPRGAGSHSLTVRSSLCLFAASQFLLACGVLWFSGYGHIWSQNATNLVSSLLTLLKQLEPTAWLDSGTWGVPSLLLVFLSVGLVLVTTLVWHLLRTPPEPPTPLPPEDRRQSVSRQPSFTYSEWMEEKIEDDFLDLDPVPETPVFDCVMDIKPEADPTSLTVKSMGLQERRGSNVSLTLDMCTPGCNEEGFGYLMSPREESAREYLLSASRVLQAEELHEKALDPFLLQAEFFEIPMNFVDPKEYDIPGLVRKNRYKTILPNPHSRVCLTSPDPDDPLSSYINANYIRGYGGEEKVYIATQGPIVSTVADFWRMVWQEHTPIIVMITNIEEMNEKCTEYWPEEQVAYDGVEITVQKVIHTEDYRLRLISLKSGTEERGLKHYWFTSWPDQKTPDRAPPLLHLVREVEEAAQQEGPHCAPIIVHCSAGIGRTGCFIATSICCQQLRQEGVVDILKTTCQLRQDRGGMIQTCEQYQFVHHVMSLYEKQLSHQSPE
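Material: STEP (striatal-enriched tyrosine phosphatase) enzyme, cell-free | Medium: 50 mM Bis-Tris pH 6.0 with 2.5 mM DTT and 0.005% Tween 20 | Read-out: Percent inhibition scaled to no-enzyme and uninhibited-enzyme controls, plate-pattern corrected | Signal: Fluorescence read at 480 nm ex / 540 nm em | Times: 20 min reaction, room temperature, in the dark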
SUMO1 PPI mod = alters human SUMO1 binding to SIM partners | 360,000 tested, 0.33% active | P63165 | inhibition, % at 20 µM | SUMO1 binding to a labelled peptide, TR-FRET, 1 h; in the data active = inhibition above about 37%
Target sequence (P63165 whole entry, looked up): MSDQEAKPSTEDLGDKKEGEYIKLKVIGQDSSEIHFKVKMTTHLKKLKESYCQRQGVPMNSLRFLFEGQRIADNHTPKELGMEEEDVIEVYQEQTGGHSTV
DNMT1 inh = inhibitors of human DNMT1; P26358; DNMT1 molecular beacon, Hinp1I cleavage, fluorescence; inhibition (reported as % activation of signal), % at 10 µM; 360,000 tested, 0.83% active; AID 588458; in the data active = inhibition above about 50%
Scp-1 inhibitor = blocks human Scp-1 phosphatase activity | Q9GZU7 | Recombinant Scp1, phosphopeptide, malachite green phosphate absorbance | inhibition, % at 20 µM | 340,000 tested, 0.88% active | AID 493091;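 active = inhibition above about 50% at 20 µM, limit read from the data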;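 also: plate controls were DMSO wells with enzyme for no effect and wells lacking enzyme for full effect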
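System: truncated SCP-1 phosphatase (76-261aa); medium: Tris acetate buffer pH 5.5 with MgCl2 and Tween-20; incubation: 45 min room-temperature reaction, 5 min colour, 30 min stabiliser; compound: single 20 µM dose, 1% DMSO; reagent: Phosphorylated 17-residue peptide substrate; read-out: % inhibition at 20 µM; technique: colorimetric free-phosphate detection, absorbance 630 nm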
LMPTP inh = LMPTP (human) inhibition; recombinant LMPTP-A, OMFP fluorogenic substrate, fluorescence intensity; inhibition, % at 20 µM; 360,000 tested, 0.22% active;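 active = compounds that cut the enzyme signal by at least half of the control window in the single-dose screen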;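 also: plate controls were DMSO wells with enzyme plus substrate for no effect and substrate without enzyme for full effect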
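Test system: LMPTP-A phosphatase enzyme; input: 0.625 nM LMPTP-A final; reagent: OMFP substrate, 400 µM final; compound dosing: 20 µM single dose, 3% DMSO; incubation: 50 min dark incubation at room temperature; measured by: endpoint fluorescence intensity from OMFP dephosphorylation; measure: % inhibition relative to no-enzyme and uninhibited control wells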
Beacon interf DR = shows spectral interference in the DNMT1 beacon assay; shares compounds with DNMT1 inh; molecular beacon fluorescence, spectral interference counter-screen; IC50, µM; 200 tested, under 10 active; call rule not given here
DNMT1 inh conf = confirmation of human DNMT1 inhibitors | DNMT1 molecular beacon HinP1I cleavage, fluorescence | inhibition, % at 10 µM | shares compounds with DNMT1 inh | 2,300 tested, 8% active;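 active = average inhibition of at least 30% in the single-concentration confirmation test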
Beacon interf = counter-screen for DNMT1 inhibitors: spectral interference | shares compounds with DNMT1 inh | DNMT1 molecular beacon spectral interference counterscreen, fluorescence 485/520 | activation (fluorescence interference), % at 10 µM | 2,300 tested, 1% active | AID 602387;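 active = activation of at least 30% at 10 µM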;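 also: DNMT1 catalytic domain with a HinP1I cleavage step and a FAM/dabcyl DNA beacon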
An asterisk follows results filed as active; x = no result given.

SMILES	STEP inh	SUMO1 PPI mod	DNMT1 inh	Scp-1 inhibitor	LMPTP inh	DNMT1 inh conf	Beacon interf	others
O=C(CSc1nc2c(cnn2-c2ccccc2)c(=O)[nH]1)c1ccc(Cl)cc1	1	5	86*	-4	-1	31*	4	Beacon interf DR=>99
Cc1noc(C)c1NC(=O)N(C)C[C@H]1Oc2ccc(NS(=O)(=O)c3c(C)noc3C)cc2C(=O)N([C@H](C)CO)C[C@@H]1C	1	-3	1	39	-1	x	x
Cc1ccc(-c2cc(C(=O)Nc3ccc(S(=O)(=O)N4CC(C)OC(C)C4)cc3)[nH]n2)c(O)c1 (stereo unspecified)	7	7	124*	-7	26	4	0
NS(=O)(=O)c1ccc(NC(=O)c2cccc(N3C(=O)c4ccccc4C3=O)c2)cc1	38	94*	55*	6	38	8	2
O=c1[nH]c(Nc2ccccc2)cc2cc(Br)ccc12	29	37	92*	2	32	0	0
Cc1noc(C)c1CCC(=O)NC1CCCN(Cc2ccc(CC(C)C)cc2)C1 (stereo unspecified)	-2	1	53*	-3	0	1	0
CC(=O)Oc1cccc2c1C(=O)c1c(OC(C)=O)cc(C(=O)O)cc1C2=O	-1	-17	-19	-6	1	x	x
Cc1ccccc1Nc1nc(=O)c2cc([N+](=O)[O-])ccc2s1	-1	-17	1	-9	-1	x	x
NC(=S)NN=Cc1ccc(-c2ccc(S(=O)(=O)Nc3ncccn3)cc2)o1	3	33	89*	3	13	12	-3
O=C(O)CSc1cc(C(=O)c2ccccc2O)cn2c(=O)c3c(-c4ccccc4)csc3nc12	5	17	59*	18	16	21	-2
C[C@H](CO)N1C[C@H](C)[C@@H](CN(C)C(=O)NC2CCCCC2)Oc2ccc(NS(=O)(=O)c3ccccc3)cc2C1=O	0	1	-3	-3	-2	x	x
COc1ccc2nc(N3C(=O)/C(=C/c4ccc(Cl)cc4)NC3=S)sc2c1	11	29	100*	1	27	1	-4
Cc1ccc(N=C2NC(=O)/C(=C\c3ccco3)S2)cc1	-5	-7	45	7	2	x	x
C[C@H](CO)N1C[C@H](C)[C@@H](CN(C)C(=O)Nc2ccccc2)Oc2ccc(NC(=O)CCN3CCOCC3)cc2C1=O	-3	3	-1	21	-2	x	x
O=C(Nc1ccc(C(=O)O)cc1)/C(=C\c1ccco1)NC(=O)c1ccco1	2	-1	3	7	-2	x	x
Cn1ccc2c(-c3ccc4c(c3)OCCO4)cc3c(c21)C1CCC3O1 (stereo unspecified)	1	2	0	x	1	x	x
C=CCn1c(C)cc(-c2csc(NC(=O)C3CCN(c4ncnc5sc(C)c(C)c45)CC3)n2)c1C	1	-1	65*	6	1	3	-7
Cc1ccsc1/C=N/N=C/c1sccc1C	2	-10	56*	-2	2	4	3
O=C(Nc1ccc2oc(=O)ccc2c1)c1ccccc1[N+](=O)[O-]	-1	-17	0	-3	0	x	x
COc1ccc(N=C2NC(=O)/C(=C\C=C\c3ccco3)S2)cc1	6	24	80*	25	32	3	-4
O=C(CC[C@H]1O[C@@H](n2ccc(=O)[nH]c2=O)[C@H](O)[C@@H]1O)N1CCN(Cc2cccc3ccccc23)CC1	2	4	85*	x	-1	0	6
CC(C)CC(=O)O/N=C1\C(=O)N(c2ccccc2)c2ccccc21	-5	-14	5	-12	-1	x	x
COc1ccc(-n2c(SCC(=O)N3CCc4ccccc43)nnc2-c2c[nH]c3ccccc23)cc1	5	2	67*	-6	0	-3	-5
CC1(C)CC(NC(=O)c2ccc(F)cc2)CC(C)(C)N1	-2	-7	-1	x	-3	x	x
COC(=O)c1ccc(NC(=O)c2ccc(NC(=O)c3ccco3)cc2)cc1	15	54*	58*	7	48	2	-1
SMILES	STEP inh	SUMO1 PPI mod	DNMT1 inh	Scp-1 inhibitor	LMPTP inh	DNMT1 inh conf	Beacon interf	others
O=C(C[n+]1cccc2ccccc21)c1ccc(NC(=O)c2ccccc2)cc1	-2	-22	-2	1	1	x	x
O=C(Oc1ccc2c(c1)OCO2)c1cc2c(s1)CCC2	7	1	100*	65*	52*	17	-1
COC(=O)c1c(C)[nH]c(C(=O)NCc2ccco2)c1C	-4	2	2	-4	0	x	x
CC(=O)c1ccc(NCC(=O)N2CCN(S(=O)(=O)c3ccccc3)CC2)cc1	0	2	3	-2	0	x	x
COc1cccc(C(=O)Nc2ccc(S(=O)(=O)NCc3ccco3)cc2)c1	-4	-2	8	-4	0	x	x
CN(C)c1cccc(C(=O)OCc2cc(=O)oc3cc(O)ccc23)c1	41*	15	82*	62*	22	8	2
Cc1cc(=O)[nH]c(N/N=C/CCc2ccccc2)n1	0	-1	56*	-1	0	4	28
NCCCC(=O)O	-4	1	2	-6	-1	x	x
Cc1cc(-c2nc3c4c5c(sc4[nH]c(=O)n3n2)CCC5)c(C)o1	2	16	66*	58*	6	4	0
COc1cccc(-c2cnc(C(O)c3cc(F)cc(Cl)c3)[nH]2)c1 (stereo unspecified)	-1	6	-3	x	0	x	x
CC(C)N(C(=O)[C@H]1C[C@H](CC(=O)NCCC2=CCCCC2)C(=O)N2CCc3c([nH]c4cc(-c5ccco5)ccc34)[C@]12C)C(C)C	1	2	-22	1	4	x	x
CCn1cc(C(=O)O)c(=O)c2cc(F)c(N3CCN(C)CC3)cc21	-1	0	-3	-1	-2	x	x
CCN(CC)CCC(=O)Nc1cccc2c1C(=O)c1ccccc1C2=O	3	-36	73*	-4	1	53*	1	Beacon interf DR=>99
COC(=O)c1cc2ccc(OC)cc2c2cc(OC)c(OC)cc12	0	-3	-8	-17	3	x	x
CC(=O)Nc1ccc(C(=O)N/N=C/c2cc(Br)cc(Br)c2O)cc1	-1	2	-1	-10	0	x	x
C[C@H](CO)N1C[C@H](C)[C@@H](CN(C)Cc2cncnc2)Oc2cc(Br)ccc2S1(=O)=O	-1	2	4	x	-1	x	x

Screening data (PubChem BioAssay)
